KCNK9 block: human KCNK9 channel inhibition; B-score at 10 µM; actives 1.2% (n = 310,000); AID 488922; Q9NPC2; HEK293 KCNK9, FluxOR thallium flux fluorescence; hits give low values;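 active means ratio B-score over 3 SD below the library mean, with starting fluorescence within 5 SD of its mean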;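 further: negative B-score means less thallium flux so channel inhibition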
Target sequence (Q9NPC2 whole entry, looked up): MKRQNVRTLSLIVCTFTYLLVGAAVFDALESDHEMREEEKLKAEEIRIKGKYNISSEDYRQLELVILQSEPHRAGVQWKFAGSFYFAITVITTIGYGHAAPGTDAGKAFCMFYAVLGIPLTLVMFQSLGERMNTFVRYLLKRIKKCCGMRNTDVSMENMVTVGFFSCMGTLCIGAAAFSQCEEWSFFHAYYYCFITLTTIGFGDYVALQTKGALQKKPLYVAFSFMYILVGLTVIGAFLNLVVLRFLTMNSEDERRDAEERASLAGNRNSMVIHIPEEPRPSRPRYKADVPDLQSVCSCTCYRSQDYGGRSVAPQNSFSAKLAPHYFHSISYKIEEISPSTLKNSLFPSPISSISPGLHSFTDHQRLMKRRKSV
hERG rescue: compounds protecting human hERG from proarrhythmic drug block | Q12809 | CHO-hERG, FluxOR thallium flux, dofetilide IC70 present | activation (rescue from dofetilide block), less the hit threshold, % at 10 µM | actives 0.51% (n = 310,000);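 active means activation above the mean of controls blocked by dofetilide plus 5 SD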;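 further: thallium influx through hERG after potassium depolarization seen as dye fluorescence rise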
KCNQ1 inh: human KCNQ1 channel inhibition; P51787; CHO-K1 KCNQ1, FluxOR thallium flux fluorescence; hits give high values; B-score at 10 µM; actives 1.3% (n = 310,000); AID 2642;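 active means compounds whose thallium flux B-score, printed positive for inhibition, exceeds three library SD while starting fluorescence stays within three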;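 further: channel opened by potassium depolarization with thallium stimulus after 20 min compound exposure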
KCNK3 block: human KCNK3 channel inhibition, primary screen | actives 0.84% (n = 340,000) | O14649 | CHO-KCNK3 thallium flux, FluxOR fluorescence; hits give low values | AID 602410 | B-score at 10 µM;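 active means B-score under library mean minus 4 SD, starting fluorescence ratio at most library mean plus 5 SD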;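 further: more negative B-score means stronger inhibition of thallium flux through KCNK3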
Kir21 block: inhibitors of mouse Kir2.1 inward-rectifier potassium channel | HEK293-Kir2.1, FluxOR thallium flux fluorescence; hits give low values | B-score at 10 µM | actives 0.85% (n = 310,000) | AID 1672;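 active means fluorescence ratio B-score at or below minus 3 SD of library scores, with starting-brightness B-score within 2 SD, cut at about -4.2 in these data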;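 further: channel flux triggered by added potassium and thallium sulfate stimulus; B-score of peak minus minimum fluorescence over baseline after thallium stimulus; more negative B-score means stronger Kir2.1 block with less thallium influx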
KCNQ1 act: potentiates or activates the human KCNQ1 potassium channel | actives 0.35% (n = 310,000) | CHO-K1 KCNQ1, thallium flux FluxOR fluorescence; hits give high values | B-score at 10 µM | P51787 | AID 2648;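 active means fluorescence ratio B-score, a plate-corrected score, at least three library SD, with initial intensity B-score within 5 SD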
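Material: CHO-K1 cells stably expressing KCNQ1. Medium: assay buffer for compound exposure, DMSO matched across wells. Reagent: K+/Tl+ depolarizing stimulus. Compound dosing: single-concentration screen. Times: 37 °C overnight plating, 90-min dark dye load, 20-min compound pretreatment. Technique: FluxOR Tl+ flux fluorescence.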
Large screens that a line does not name were inactive. Hits are enriched below; roughly 3.7% of the tested compounds scored in any of these assays.

CCN(CC)CCn1c(OC)cc(=O)[nH]c1=O	KCNQ1 act 7
CCOC(=O)c1ccc(N2C=C(C(=O)OC)C(c3cccc(O)c3)C(C(=O)OC)=C2)cc1	none
CSc1ccc(CN(C)C(C)C(=O)NCc2ccccc2)cc1 (stereo not drawn)	Kir21 block -9.7
CCN1CCN(CCOc2ccccc2-c2ccccc2)CC1	Kir21 block -5.3
CCOc1cc(S(=O)(=O)NCc2ccccn2)c(C)cc1C	Kir21 block -4.71 (no result: KCNK3 block)
CN1/C(=C\C=[N+](C)c2ccccc2)C(C)(C)c2ccccc21	KCNQ1 inh 8
Cc1sc2ncnc(N3CCC(C(=O)N(C)CC(=O)Nc4ccc(Cl)c(C(F)(F)F)c4)CC3)c2c1C	KCNQ1 inh 9
Cc1nn(-c2ccccc2)c(N)c1-c1ccccc1	none
Cc1onc(-c2ccccc2)c1-c1csc(N/N=C/c2ccccc2Cl)n1	KCNQ1 inh 9
OC[C@H]1O[C@H](OC[C@H]2O[C@H](OC[C@H]3O[C@H](O[C@]4(CO)O[C@H](CO)[C@@H](O)[C@@H]4O)[C@H](O)[C@@H](O)[C@@H]3O)[C@H](O)[C@@H](O)[C@H]2O)[C@H](O)[C@@H](O)[C@H]1O	KCNQ1 act 32
Cc1ccc(CSCCNC(=O)CN2C(=O)c3ccccc3S2(=O)=O)cc1	hERG rescue 4.9
CS(=O)(=O)c1ccc(Cl)c(NC(=O)C2CCCCN2S(=O)(=O)c2ccccc2)c1 (stereo not drawn)	none (no result: KCNK9 block, hERG rescue, KCNQ1 inh, Kir21 block, KCNQ1 act)
CC1(C)Cc2cccc(OCC(=O)NCc3ccc(F)cc3)c2O1	none (no result: KCNK9 block, hERG rescue, KCNQ1 inh, Kir21 block, KCNQ1 act)
CCN1CCN(Cc2ccc(NC(=O)c3cc(NC(=O)c4cncc(-c5cccs5)c4)cc(OC)c3)cc2C(F)(F)F)CC1	KCNQ1 inh 8 (no result: KCNK3 block)
CCOC(=O)CSC1=NC(=O)/C(=C\c2ccc(Cl)cc2)S1	KCNQ1 inh 6
O=C(c1ccc(Cl)cc1)C1CCCN(C(=O)c2csnn2)C1 (stereo not drawn)	none
Cc1c(C(=O)OCC(=O)N2CC(=O)Nc3ccccc32)oc2ccc(Br)cc12	hERG rescue 7.2
COC(=O)c1c(C)oc(C)c1S(=O)(=O)N1CCCC1	none
Cc1ccc(N(Cc2ccco2)C(=O)c2ccc(N3CCCCC3)c([N+](=O)[O-])c2)cc1	KCNQ1 inh 8
CC1(C)CC(=O)C=C(Nc2ccc(Cl)cc2)C1	none
Cn1c(SCc2nc(-c3ccc(Cl)cc3)no2)nnc1-c1ccccc1	none
Cn1ncc(N=Cc2c(O)ccc3ccccc23)c1C(=O)Nc1cccc(Cl)c1	KCNK9 block -7.4
CCC1CN(C(=O)N2CCC(C(=O)NCc3ccc(F)cc3)CC2)c2ccccc2O1 (stereo not drawn)	none
O=c1c(C=NCCN2CCNCC2)c(-c2ccccc2)[nH]n1-c1ccc([N+](=O)[O-])cc1	Kir21 block -5.44 (no result: KCNK3 block)
CN(CCCNC(=O)CCC(=O)N1CCOc2ccc(Cl)cc21)Cc1ccccc1	none
C=CCNC(=O)C(C#N)c1nc2ccccc2nc1N1CCCCCC1 (stereo not drawn)	KCNQ1 inh 6
C=CCNCCOc1ccc(C(C)(C)c2ccccc2)cc1	Kir21 block -12
Cc1ccc(CN2CCc3c(OCC(=O)Nc4cccc(C)c4C)cccc3C2=O)cc1	none (no result: KCNK3 block)
NS(=O)(=O)c1cccc(NC(=O)CN2CCc3ccccc32)c1	none
COCCn1c(SCC(=O)Nc2cccnc2Cl)nc2ccccc21	none (no result: KCNK9 block, hERG rescue, KCNQ1 inh, Kir21 block, KCNQ1 act)
O=C(CCn1c(=O)oc2ccccc21)N1CCN(c2ccccc2F)CC1	hERG rescue 5.3
Cc1ccc(S(=O)(=O)Oc2ccccc2-c2ccccc2)cc1	none (no result: KCNK9 block, hERG rescue, KCNQ1 inh, Kir21 block, KCNQ1 act)
CC(=O)Nc1ccc(NC(=O)CSc2ncc(C(=O)Nc3ccccc3)c(=O)n2C)cc1	KCNQ1 inh 7
COc1ccc(NC(=O)CSc2nc3ccccc3c(=O)n2CCCN2CCCCC2)c(OC)c1	Kir21 block -6.1
Cc1cc(S(=O)(=O)N2CCOCC2)ccc1OCC(=O)NCc1ccco1	hERG rescue 6.7
O=C1N[C@H]2CC=C[C@H]2Nc2ccccc21	none (no result: KCNK9 block, hERG rescue, KCNQ1 inh, Kir21 block, KCNQ1 act)

From PubChem
